According to ChEMBL document CHEMBL3244297, “In vitro antiplaque properties of a series of alkyl bis(biguanides)” (1978):

Assays:
Assay type in all cases: functional
Streptococcus mutans [1] = test: Antiplaque activity against wild type Streptococcus mutans 6715-13 assessed as growth inhibition of adherent cells on saliva coated bovine tooth slabs
Outline: (§1)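 Tooth slabs were treated with the test agents at a series of molar concentrations. The value is the lowest molar concentration (M × 10⁴) that gave >90% inhibition of growth of adherent cells, based on triplicate sets.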

Actinomyces viscosus [2] = test: Antibacterial activity against Actinomyces viscosus M-100-2000 assessed as growth inhibition by tube dilution assay
Outline: (§2)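 Standard tube dilution assay, modified so that adherent cells were dispersed before cell density was read spectrophotometrically at 540 nm. The value is the minimum inhibitory concentration, given in molar units.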

Streptococcus mutans [3] = test: Antibacterial activity against wild type Streptococcus mutans 6715-13 assessed as growth inhibition by tube dilution assay; outline: as §2
Actinomyces naeslundii [4] = test: Antibacterial activity against Actinomyces naeslundii ATCC 12104 assessed as growth inhibition by tube dilution assay; outline: as §2
Actinomyces naeslundii [5] = test: Antiplaque activity against Actinomyces naeslundii ATCC 12104 assessed as growth inhibition of adherent cells on saliva coated bovine tooth slabs; outline: as §1
Actinomyces viscosus [6] = test: Antiplaque activity against Actinomyces viscosus M-100-2000 assessed as growth inhibition of adherent cells on saliva coated bovine tooth slabs; outline: as §1

SMILES	MIC>90 (Streptococcus mutans [1])	MIC (Actinomyces viscosus [2])	MIC (Streptococcus mutans [3])	MIC (Actinomyces naeslundii [4])	MIC>90 (Actinomyces naeslundii [5])	MIC>90 (Actinomyces viscosus [6])
CCCCCCNC(=N)NC(=N)NCCCCCCCCCCNC(=N)NC(=N)NCCCCCC.Cl	10 ×10⁻⁴ M	10 µM	10 µM	10 µM	0.5 ×10⁻⁴ M	>10 ×10⁻⁴ M
CCCCCCCCCNC(=N)NC(=N)NCCCCNC(=N)NC(=N)NCCCCCCCCC.Cl	70 ×10⁻⁴ M	10 µM	100 µM	10 µM	1 ×10⁻⁴ M	10 ×10⁻⁴ M
CCCCCC(CC)CNC(=N)NC(=N)NCCCCNC(=N)NC(=N)NCC(CC)CCCCC.Cl (stereo not given)	100 ×10⁻⁴ M	10 µM	10 µM	10 µM	0.5 ×10⁻⁴ M	10 ×10⁻⁴ M
CCCCCCCCNC(=N)NC(=N)NCCCCCCNC(=N)NC(=N)NCCCCCCCC.Cl	8 ×10⁻⁴ M	10 µM	10 µM	10 µM	0.5 ×10⁻⁴ M	5 ×10⁻⁴ M

Second part, the compound after the results:

MIC>90 (Streptococcus mutans [1])	MIC (Actinomyces viscosus [2])	MIC (Streptococcus mutans [3])	MIC (Actinomyces naeslundii [4])	MIC>90 (Actinomyces naeslundii [5])	MIC>90 (Actinomyces viscosus [6])	SMILES
>10 ×10⁻⁴ M	10 µM	10 µM	10 µM	0.5 ×10⁻⁴ M	>10 ×10⁻⁴ M	CCCCCCCNC(=N)NC(=N)NCCCCCCCCNC(=N)NC(=N)NCCCCCCC.Cl
50 ×10⁻⁴ M	1 µM	10 µM	10 µM	0.5 ×10⁻⁴ M	>10 ×10⁻⁴ M	CCCCCCCNC(=N)NC(=N)NCCCCCCNC(=N)NC(=N)NCCCCCCC.Cl
100 ×10⁻⁴ M	1 µM	10 µM	10 µM	0.8 ×10⁻⁴ M	0.8 ×10⁻⁴ M	CCCCCCNC(=N)NC(=N)NCCCCCCNC(=N)NC(=N)NCCCCCC.Cl
10 ×10⁻⁴ M	10 µM	10 µM	10 µM	>100 ×10⁻⁴ M	>10 ×10⁻⁴ M	N=C(NCCCCCCNC(=N)NC(=N)Nc1ccc(Cl)cc1)NC(=N)Nc1ccc(Cl)cc1.O=C(O)[C@H](O)[C@@H](O)[C@H](O)[C@H](O)CO
>100 ×10⁻⁴ M	0.1 µM	10 µM	10 µM	5 ×10⁻⁴ M	0.5 ×10⁻⁴ M	CCCCC(CC)CNC(=N)NC(=N)NCCCCCCNC(=N)NC(=N)NCC(CC)CCCC.Cl.Cl (stereo not given) [ALEXIDINE DIHYDROCHLORIDE]
3 ×10⁻⁴ M	1 µM	10 µM	10 µM	1 ×10⁻⁴ M	>10 ×10⁻⁴ M	CCCCCCNC(=N)NC(=N)NCCCCCCCCNC(=N)NC(=N)NCCCCCC.Cl
